In brackets after ≈: the same amount, converted by molar mass. Several values for one entry are separate records, joined by “and”; a condition that tells them apart may be missing. Identical values can stand only once.
Key:
Assay in all cases: Antibacterial screening, broth dilution MIC
Format in all cases: cell-based
[1] = system: Enterococcus faecium (DSM 20477, ATCC 19434); details: E. faecium, TSY medium, 20 h at 37 °C, absorbance 600 nm, n=3‐13
In short: (§1)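 Test compound serially diluted from 64 μg/ml, inoculum 2–8×10^5 CFU/ml, duplicate wells. Incubated 20 h at 37 °C, then absorbance read at 600 nm. MIC derived by curve fitting over three independent experiments. Positive controls: linezolid for S. aureus, ciprofloxacin for the others.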

[2] = system: Acinetobacter baumannii (DSM 30007, ATCC 19606); details: A. baumannii, MHB medium, 20 h at 37 °C, absorbance 600 nm, n=3‐13
In short: as §1, with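 “Broth microdilution in MHB (21 g/L Müller Hinton, pH 7.4). Test” for “Test”, “amikacin” for “linezolid”, “P. aeruginosa,” for “S. aureus,”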

[3] = system: Escherichia coli (DSM1116, ATCC 9637); details: E. coli, TSY medium, 20 h at 37 °C, absorbance 600 nm, n=3‐13
In short: as §1

[4] = system: Pseudomonas aeruginosa PA7 (DSM 24068); details: for Mean MIC ± standard error: P. aeruginosa PA7, MHB medium, 20 h at 37 °C, absorbance 600 nm, n=3‐13
In short: as §1, with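 “Broth microdilution in MHB (21 g/L Müller Hinton, pH 7.4). Test” for “Test”, “amikacin” for “linezolid”, “P. aeruginosa,” for “S. aureus,”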

[5] = system: Staphylococcus aureus MRSA (DSM 11822, ICB 25701); details: for Mean MIC ± standard error: MRSA, TSY medium, 20 h at 37 °C, absorbance 600 nm, n=3‐13
In short: as §1

[6] = system: Klebsiella pneumoniae (DSM 11678, ATCC33495); details: K. pneumoniae, MHB medium, 20 h at 37 °C, absorbance 600 nm, n=3‐13
In short: as §1, with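 “Broth microdilution in MHB (21 g/L Müller Hinton, pH 7.4). Test” for “Test”, “amikacin” for “linezolid”, “P. aeruginosa,” for “S. aureus,”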

SMILES: CCn1[c](=[Au-2][Cl])n(CC)c2ccccc21 [2 b]
- Mean MIC ± standard error [1]: 1.2 ± 0.0 µM
- Mean MIC ± standard error [2]: 8.4 ± 2.4 µM
- Mean MIC ± standard error [3]: 39.3 ± 0.0 µM
- Mean MIC ± standard error [4]: 118.0 ± 43.1 µM
- Mean MIC ± standard error [5]: 0.8 ± 0.4 µM
- Mean MIC ± standard error [6]: 65.6 µM and 65.6 ± 32.1 µM

SMILES: CC(=O)NC[C@H]1CN(c2ccc(N3CCOCC3)c(F)c2)C(=O)O1 [linezolid, reference compound]
- MIC ([5]; Staphylococcus aureus, DSM11822|MRSA, 20 h, read-out: Mean MIC ± standard error): 2.8 ± 1 µM (≈ 0.945 µg/mL)

SMILES: CCn1[c](=[Au-2]([Cl])([Cl])[Cl])n(CC)c2ccccc21 [2 c]
- Mean MIC ± standard error [1]: 4.2 ± 0.0 µM
- Mean MIC ± standard error [2]: 3.5 ± 1.2 µM
- Mean MIC ± standard error [3]: 39.1 ± 25.6 µM
- Mean MIC ± standard error [4]: >30 µM
- Mean MIC ± standard error [5]: 1.1 ± 0.0 µM
- Mean MIC ± standard error [6]: 16.8 µM and 16.8 ± 0.0 µM

SMILES: CC(=O)OC[C@H]1O[C@@H]([S-])[C@H](OC(C)=O)[C@@H](OC(C)=O)[C@@H]1OC(C)=O.CCP(CC)CC.[Au+] [auranofin, reference compound]
- Mean MIC ± standard error [1]: 0.6 ± 0.2 µM
- Mean MIC ± standard error [2]: 7.8 ± 7.1 µM
- Mean MIC ± standard error [3]: >30 µM
- Mean MIC ± standard error [4]: >30 µM
- Mean MIC ± standard error [5]: <0.2 µM
- Mean MIC ± standard error [6]: >30 µM

SMILES: NCC[C@H](O)C(=O)N[C@@H]1C[C@H](N)[C@@H](O[C@H]2O[C@H](CN)[C@@H](O)[C@H](O)[C@H]2O)[C@H](O)[C@H]1O[C@H]1O[C@H](CO)[C@@H](O)[C@H](N)[C@H]1O [amikacin, reference compound]
- MIC ([4]; Pseudomonas aeruginosa, DSM24068, 20 h, read-out: Mean MIC ± standard error): 6.9 ± 7.3 µM (≈ 4.04 µg/mL)

From PMC9290826 (Chemmedchem, 2021)
